Measured values from ChEMBL document CHEMBL1124606, “Benzo- and pyrido-1,4-oxazepin-5-ones and -thiones: synthesis and structure-activity relationships of a new series of H1 antihistamines” (1989).

Tests used:
Felis catus [1] = assay: The compound dose required for 50% block of H1 histamine activity, when administarted intra venously in cats; type: functional
Procedure, shortened: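 Cats given test compound iv (0.001-20 mg/kg), with blood pressure recorded continuously. Histamine 0.5 μg/kg iv was given to induce hypotension, before and 5, 10 and 20 min after each dose. The antihistaminic dose was the one inhibiting the histamine response by >50%. Values are mean ± SD over the number of experiments per compound.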

Felis catus [2] = assay: The compound dose required to elicit marked cortical slowing and spindling, when administarted intra venously in cats; type: functional
Procedure, shortened: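 Cats given test compound iv (0.001-20 mg/kg), with spontaneous EEG inspected after each dose for cortical slowing, synchrony and spindle-type activity. The sedative dose was the one producing marked slowing and spindling (synchrony). Values are mean ± SD over the number of experiments per compound.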

Cavia porcellus [3] = assay: Histamine induced lethality, at 30-min pretreatment time when 0.3 mg/kg compound was administered intra peritoneally in guinea pigs; type: functional
[4] = molecular target: Histamine H1 receptor (Cavia porcellus) (UniProt P31389); assay: Histamine induced lethality, at 30-min pretreatment time of 3 mg/kg i.p. in guinea pigs.; type: functional, organism-based; design: dose 3 mg/kg; details: at 3 mg/kg
Cavia porcellus [5] = assay: Histamine induced lethality, at 30-min pretreatment time when 30 mg/kg compound was administered intra peritoneally in guinea pigs; type: functional
Cavia porcellus [6] = organism: Cavia porcellus; assay: Effective dose that protects guinea pigs against histamine induced lethality at 6 hours pretreatment time; type: functional
Procedure, shortened: (§1)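 Survival at 24 h after challenge was scored as protection. Groups of 5–10 animals per treatment; ED50 was calculated by the Litchfield–Wilcoxon method or by computer probit analysis.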

Cavia porcellus [7] = organism: Cavia porcellus; assay: Effective dose that protects guinea pigs against histamine induced lethality, at 1 hour pretreatment time; type: functional; procedure, shortened: as §1
[8] = molecular target: Histamine H1 receptor (Cavia porcellus) (UniProt P31389); assay: Histamine induced lethality, at 60-min pretreatment time of 0.1 mg/kg p.o. in guinea pigs.; type: functional, organism-based; design: dose 0.1 mg/kg; details: at 0.1 mg/kg
Cavia porcellus [9] = assay: Histamine induced lethality, at 30-min pretreatment time when 3 mg/kg compound was administered intra peritoneally in guinea pigs; type: functional
Cavia porcellus [10] = assay: Histamine induced lethality, at 30-min pretreatment time when 1 mg/kg compound was administered intra peritoneally in guinea pigs; type: functional
Cavia porcellus [11] = assay: Histamine induced lethality, at 30-min pretreatment time when 30 mg/kg compound was administered intra peritoneallyn guinea pigs; type: functional
Cavia porcellus [12] = assay: Histamine induced lethality, at 60-min pretreatment time when 0.3 mg/kg compound was administered perorally in guinea pigs; type: functional; details: route oral
Cavia porcellus [13] = assay: Histamine induced lethality, at 60-min pretreatment time when 3 mg/kg compound was administered perorally in guinea pigs; type: functional; details: route oral
Cavia porcellus [14] = assay: Histamine induced lethality, at 60-min pretreatment time when 30 mg/kg compound was administered perorally in guinea pigs; type: functional; details: route oral
Cavia porcellus [15] = assay: Histamine induced lethality, at 60-min pretreatment time when 1 mg/kg compound was administered perorally in guinea pigs; type: functional; details: route oral
Cavia porcellus [16] = assay: Histamine induced lethality, at 30-min pretreatment time when 1 mg/kg compound was administered perorally in guinea pigs; type: functional; details: route oral
Cavia porcellus [17] = assay: Histamine induced lethality, at 60-min pretreatment time when 0.1 mg/kg compound was administered perorally in guinea pigs; type: functional; details: route oral

Sequence of Histamine H1 receptor (Cavia porcellus) (P31389 whole entry): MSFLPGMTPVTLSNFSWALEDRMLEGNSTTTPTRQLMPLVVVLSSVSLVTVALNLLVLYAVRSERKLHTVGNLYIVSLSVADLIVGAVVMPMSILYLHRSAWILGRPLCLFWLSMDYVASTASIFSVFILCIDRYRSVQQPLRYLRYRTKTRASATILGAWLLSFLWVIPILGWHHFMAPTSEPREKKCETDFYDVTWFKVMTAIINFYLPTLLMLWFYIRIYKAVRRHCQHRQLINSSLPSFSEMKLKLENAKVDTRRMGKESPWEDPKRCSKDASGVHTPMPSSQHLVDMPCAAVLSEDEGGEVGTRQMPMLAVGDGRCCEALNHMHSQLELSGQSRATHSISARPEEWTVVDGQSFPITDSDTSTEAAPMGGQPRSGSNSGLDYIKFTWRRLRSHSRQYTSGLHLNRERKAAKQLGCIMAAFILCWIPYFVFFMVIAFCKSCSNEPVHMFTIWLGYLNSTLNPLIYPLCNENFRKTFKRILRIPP

| Structure (SMILES) | Dose (Felis catus [1]) [mg/kg] | Dose (Felis catus [2]) [mg/kg] | Survival [4] [%] | survival at 30 mg/kg (Cavia porcellus [5]) [%] | ED50 (Cavia porcellus [6]) [mg/kg] | ED50 (Cavia porcellus [7]) [mg/kg] | Survival [8] [%] | also measured |
| --- | --- | --- | --- | --- | --- | --- | --- | --- |
| CN(C)CCC1CN(C)C(=S)c2cc3ccccc3cc2O1 (stereo not drawn) | 0.5 | >20 | 67 | 100 |  |  |  | survival at 0.3 mg/kg (Cavia porcellus [3]): 100% |
| CN(C)CCC1CN(C)C(=S)c2cc(Cl)cnc2O1 (stereo not drawn) | 0.5 | >20 |  |  | 0.6 | 0.04 | 100 |  |
| CN(C)CCC1CN(C)C(=S)c2ccc3ccccc3c2O1 (stereo not drawn) |  |  |  | 100 |  |  |  | survival at 3 mg/kg (Cavia porcellus [9]): 33% |
| CN(C)CCC1CN(C)C(=S)c2cnccc2O1 (stereo not drawn) |  |  | 100 | 100 |  |  |  | survival at 1 mg/kg (Cavia porcellus [10]): 0% |
| CN1CC(CCN2CCC2)Oc2ncc(Cl)cc2C1=S (stereo not drawn) | 0.005 | >20 |  |  | 0.02 | 0.02 | 100 |  |
| CN(C)CCC1CN(C)C(=O)c2cccnc2S1 (stereo not drawn) |  |  | 0 |  |  |  |  | survival at 30 mg/kg (Cavia porcellus [11]): 67% |
| CN(C)CCC1CN(C)C(=O)c2cnccc2O1 (stereo not drawn) |  |  | 67 | 100 |  |  |  | survival at 1 mg/kg (Cavia porcellus [10]): 33% |
| CN(C)CCC1CN(C)C(=O)c2cc3ccccc3nc2O1 (stereo not drawn) |  |  | 100 |  |  |  |  | survival at 1 mg/kg (Cavia porcellus [10]): 0% |
| CN(C)CCC(c1ccc(Br)cc1)c1ccccn1 (stereo not drawn) [BROMPHENIRAMINE] | 1.3 | 1.7 |  |  | 2.5 | 0.08 | 40 | survival at 0.3 mg/kg (Cavia porcellus [12]): 100% |
| CN(C)CCC1CN(C)C(=S)c2cccnc2O1 (stereo not drawn) [ROCASTINE] | 0.5 | >20 |  |  | 6 | 0.12 | 50 | survival at 0.3 mg/kg (Cavia porcellus [12]): 100% |
| CN(C)CCC1CN(C)C(=S)c2cccnc2S1 (stereo not drawn) |  |  |  | 100 |  |  |  | survival at 3 mg/kg (Cavia porcellus [9]): 0% |
| CN1CC(CCN2CCC2)Oc2ncc(Cl)cc2C1=O (stereo not drawn) | 0.06 | >20 |  |  | 0.8 | 0.04 | 100 |  |
| CN1CC(CCN2CCC2)Oc2ncccc2C1=O (stereo not drawn) | 0.6 | >20 |  |  | 6 | 0.13 | 67 | survival at 0.3 mg/kg (Cavia porcellus [12]): 100% |
| CN(C)CCC1CN(C)C(=S)c2ccccc2O1 (stereo not drawn) |  | >20 |  |  |  |  |  | survival at 3 mg/kg (Cavia porcellus [13]): 0%; survival at 30 mg/kg (Cavia porcellus [14]): 100%; survival at 1 mg/kg (Cavia porcellus [15]): 0%; survival at 1 mg/kg (Cavia porcellus [16]): 50%; survival at 0.1 mg/kg (Cavia porcellus [17]): 100% |
